Laboratory results published in ChEMBL document CHEMBL1157664, “Aminopyridinecarboxamide-based inhibitors: Structure-activity relationship” (Bioorg Med Chem, 2010).
pIC50: −log10 of the molar value.

Assays:
[1] = molecular target: T1, Inhibitor of nuclear factor kappa-B kinase subunit beta (Homo sapiens, UniProt O14920); experiment: Inhibition of human recombinant IKK2-mediated transfer of [gamma33P]ATP to biotinylated IkappaBalpha after 30 mins by scintillation counting
T1 sequence (O14920 whole entry): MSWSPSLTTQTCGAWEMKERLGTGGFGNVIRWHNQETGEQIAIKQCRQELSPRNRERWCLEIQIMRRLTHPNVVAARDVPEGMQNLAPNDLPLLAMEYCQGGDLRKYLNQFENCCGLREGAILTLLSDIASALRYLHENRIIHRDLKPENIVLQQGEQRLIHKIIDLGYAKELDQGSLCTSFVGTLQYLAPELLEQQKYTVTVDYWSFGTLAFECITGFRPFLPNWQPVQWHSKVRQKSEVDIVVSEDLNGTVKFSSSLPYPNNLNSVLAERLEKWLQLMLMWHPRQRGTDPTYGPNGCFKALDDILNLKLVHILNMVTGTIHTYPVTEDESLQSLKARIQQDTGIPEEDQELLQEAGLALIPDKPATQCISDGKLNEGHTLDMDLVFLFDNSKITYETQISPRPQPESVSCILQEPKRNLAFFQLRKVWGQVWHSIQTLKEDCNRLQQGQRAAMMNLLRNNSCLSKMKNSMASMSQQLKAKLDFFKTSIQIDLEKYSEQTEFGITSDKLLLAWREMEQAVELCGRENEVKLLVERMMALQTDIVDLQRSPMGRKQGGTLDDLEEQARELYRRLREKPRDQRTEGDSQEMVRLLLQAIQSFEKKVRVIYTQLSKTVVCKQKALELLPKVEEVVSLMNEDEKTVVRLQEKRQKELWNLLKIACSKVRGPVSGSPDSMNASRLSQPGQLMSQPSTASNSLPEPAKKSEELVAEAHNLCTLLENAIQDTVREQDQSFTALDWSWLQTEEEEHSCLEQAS
In short: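 Recombinant human IKK-2 enzyme (46 nM/rxn, 200 ng/rxn). Substrate 5 µM biotinylated IκBα peptide (residues spanning Ser32/Ser36) with 1 µM ATP plus 0.1 µCi [γ-33P]ATP. Buffer 25 mM Hepes pH 7.6 with 1 mM DTT, 2 mM MgCl2, 2 mM MnCl2, 10 mM NaF. Incubated 30 min at 25 °C, stopped with AG1X8 resin in formate buffer pH 3. Supernatant ³³P read by scintillation counting.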

[2] = Antiinflammatory activity in human synovial fibroblasts assessed as inhibition of IL-1-beta-stimulated IL8 production treated 1 hr before IL1-beta challenge measured after 18 hrs by ELISA; assay type: functional
In short: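 Rheumatoid arthritis patient synovial fibroblasts seeded at 1.5 × 10^4 cells/well in DMEM + 15% FBS and left to attach overnight. Medium then changed to DMEM + 1% FBS. Cells pretreated 1 h with increasing compound concentrations (0.2% Me2SO final), then stimulated 18 h with 1 ng/mL IL-1β. Secreted IL-8 measured by ELISA against standard curves (4-parameter logistic). Cytotoxicity checked by Alamar Blue.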

Compound	pIC50 [1]	pIC50 [2]
CN1CCN(c2ncccc2C(=O)Nc2ccc3c(c2)-c2c(c(C(N)=O)nn2-c2ccc(F)cc2)CC3)CC1	4.79	
NC(=O)c1nn(-c2ccc(F)cc2)c2c1CCc1ccc(NC(=O)c3ccnc(N4CCOCC4)c3)cc1-2	6.23	< 5.30
C[C@@H]1CN(c2cc(C(=O)Nc3ccc4c(c3)-c3c(c(C(N)=O)nn3-c3ccc(F)cc3)CC4)c(Cl)cn2)CCN1C	7.32	5.66
CNc1ncccc1C(=O)Nc1ccc2c(c1)-c1c(c(C(N)=O)nn1-c1ccc(F)cc1)CC2	5.49	
CNc1ccc(Cl)c(C(=O)Nc2ccc3c(c2)-c2c(c(C(N)=O)nn2-c2ccc4c(c2)OCO4)CC3)n1	6.32	5.24
CN1CCN(c2cc(C(=O)Nc3ccc4c(c3)-c3c(c(C(N)=O)nn3-c3ccc(F)cc3)CC4)ccn2)CC1	6.90	< 5.30
CN1CCN(c2ccc(Cl)c(C(=O)Nc3ccc4c(c3)-c3c(c(C(N)=O)nn3-c3ccc5c(c3)OCO5)CC4)n2)CC1	6.53	5.35
NC(=O)c1nn(-c2ccc3c(c2)OCO3)c2c1CCc1ccc(NC(=O)c3cccnc3N)cc1-2	5.87	
NC(=O)c1nn(-c2ccc(F)cc2)c2c1CCc1ccc(NC(=O)c3cccnc3N3CCOCC3)cc1-2	4.85	
NC(=O)c1nn(-c2ccc(F)cc2)c2c1CCc1ccc(NC(=O)c3cc(N4CCOCC4)ncc3Cl)cc1-2	6.84	5.67
C[C@H]1CN(c2cc(C(=O)Nc3ccc4c(c3)-c3c(c(C(N)=O)nn3-c3ccc(F)cc3)CC4)c(Cl)cn2)CCN1	7.29	5.88
COCCN1CCN(c2cc(C(=O)Nc3ccc4c(c3)-c3c(c(C(N)=O)nn3-c3ccc(F)cc3)CC4)c(Cl)cn2)CC1	7.23	5.99
NC(=O)c1nn(-c2ccc3c(c2)OCO3)c2c1CCc1ccc(NC(=O)c3cc(N4CCOCC4)ncc3Cl)cc1-2	7.05	6.07
C[C@@H]1CN(c2cc(C(=O)Nc3ccc4c(c3)-c3c(c(C(N)=O)nn3-c3ccc(F)cc3)CC4)c(Cl)cn2)C[C@H](C)N1C	7.01	5.26
CN1CCN(c2ncccc2C(=O)Nc2ccc3c(c2)-c2c(c(C(N)=O)nn2-c2ccc4c(c2)OCO4)CC3)CC1	4.76	
NC(=O)c1nn(-c2ccc3c(c2)OCO3)c2c1CCc1ccc(NC(=O)c3cccnc3N3CCOCC3)cc1-2	5.23	
CC(C)N1CCN(c2cc(C(=O)Nc3ccc4c(c3)-c3c(c(C(N)=O)nn3-c3ccc(F)cc3)CC4)c(Cl)cn2)CC1	6.97	5.83
NC(=O)c1nn(-c2ccc(F)cc2)c2c1CCc1ccc(NC(=O)c3cccnc3N)cc1-2	5.63	
CN1CCN(c2ccc(Cl)c(C(=O)Nc3ccc4c(c3)-c3c(c(C(N)=O)nn3-c3ccc(F)cc3)CC4)n2)CC1	6.46	5.32
NC(=O)c1nn(-c2ccc(F)cc2)c2c1CCc1ccc(NC(=O)c3nc(N4CCOCC4)ccc3Cl)cc1-2	5.90	5.52
C[C@@H]1CN(c2cc(C(=O)Nc3ccc4c(c3)-c3c(c(C(N)=O)nn3-c3ccc(F)cc3)CC4)c(Cl)cn2)CCN1	7.27	5.40
CN(C)CCNc1cc(C(=O)Nc2ccc3c(c2)-c2c(c(C(N)=O)nn2-c2ccc(F)cc2)CC3)c(Cl)cn1	7.15	5.33
CNc1ncccc1C(=O)Nc1ccc2c(c1)-c1c(c(C(N)=O)nn1-c1ccc3c(c1)OCO3)CC2	6.68	5.47
NC(=O)c1nn(-c2ccc3c(c2)OCO3)c2c1CCc1ccc(NC(=O)c3nc(N4CCOCC4)ccc3Cl)cc1-2	6.21	< 4.00

The next lines start with results.

pIC50 [1]	Compound	pIC50 [2]
7.54	CN1CCCN(c2cc(C(=O)Nc3ccc4c(c3)-c3c(c(C(N)=O)nn3-c3ccc(F)cc3)CC4)c(Cl)cn2)CC1	5.63
8.00	NC(=O)c1nn(-c2ccc(F)cc2)c2c1CCc1ccc(NC(=O)c3cc(N4CCNCC4)ncc3Cl)cc1-2	5.61
7.57	NC(=O)c1nn(-c2ccc(F)cc2)c2c1CCc1ccc(NC(=O)c3cc(N4CCCNCC4)ncc3Cl)cc1-2	5.71
7.35	C[C@H]1CN(c2cc(C(=O)Nc3ccc4c(c3)-c3c(c(C(N)=O)nn3-c3ccc(F)cc3)CC4)c(Cl)cn2)CCN1C	5.88
7.33	NC(=O)c1nn(-c2ccc(F)cc2)c2c1CCc1ccc(NC(=O)c3cccnc3Cl)cc1-2	4.92
7.48	CN1CCN(c2cc(C(=O)Nc3ccc4c(c3)-c3c(c(C(N)=O)nn3-c3ccc5c(c3)OCO5)CC4)c(Cl)cn2)CC1	6.20
7.34	C[C@@H]1CN(c2cc(C(=O)Nc3ccc4c(c3)-c3c(c(C(N)=O)nn3-c3ccc(F)cc3)CC4)c(Cl)cn2)C[C@H](C)N1	5.07
7.40	NC(=O)c1nn(-c2ccc3c(c2)OCO3)c2c1CCc1ccc(NC(=O)c3cc(N4CCNCC4)ncc3Cl)cc1-2	5.73
7.47	NC(=O)c1nn(-c2ccc3c(c2)OCO3)c2c1CCc1ccc(NC(=O)c3cccnc3Cl)cc1-2	5.30
7.72	CN(C)CCN(C)c1cc(C(=O)Nc2ccc3c(c2)-c2c(c(C(N)=O)nn2-c2ccc(F)cc2)CC3)c(Cl)cn1	5.38
